Measurements from ChEMBL document CHEMBL1147076, “Antitumor activity of MLN8054, an orally active small-molecule inhibitor of Aurora A kinase” (Proc Natl Acad Sci U S A, 2007).

How the values were obtained:
[1] = target: Ephrin type-A receptor 7 (Homo sapiens) (UniProt Q15375); experiment: Activity of human EphA7 kinase at 1 uM
Method in brief: (§1)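 Single-point kinase profiling: each kinase in a 226-kinase panel tested with compound at 1 μM and ATP at 10 μM in every assay, run by an external screening service.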

[2] = target: Ephrin type-B receptor 1 (Homo sapiens) (UniProt P54762); experiment: Activity of human EphB1 kinase at 1 uM; method in brief: as §1
[3] = target: Focal adhesion kinase 1 (Homo sapiens) (UniProt Q05397); experiment: Activity of human FAK kinase at 1 uM
[4] = target: Fibroblast growth factor receptor 1 (Homo sapiens) (UniProt P11362); experiment: Activity of human FGFR1 kinase at 1 uM; method in brief: as §1
[5] = target: Vascular endothelial growth factor receptor 1 (Homo sapiens) (UniProt P17948); experiment: Activity of human Flt1 kinase at 1 uM; method in brief: as §1
[6] = target: Homeodomain-interacting protein kinase 3 (Homo sapiens) (UniProt Q9H422); experiment: Activity of human HIPK3 kinase at 1 uM
[7] = target: Inhibitor of nuclear factor kappa-B kinase subunit alpha (Homo sapiens) (UniProt O15111); experiment: Activity of human IKKalpha kinase at 1 uM; method in brief: as §1
[8] = target: Interleukin-1 receptor-associated kinase 1 (Homo sapiens) (UniProt P51617); experiment: Activity of human IRAK1 kinase at 1 uM
[9] = target: Tyrosine-protein kinase JAK3 (Homo sapiens) (UniProt P52333); experiment: Activity of human JAK3 kinase at 1 uM
[10] = target: Serine/threonine-protein kinase 10 (Homo sapiens) (UniProt O94804); experiment: Activity of human LOK kinase at 1 uM
[11] = target: Dual specificity mitogen-activated protein kinase kinase 4 (Mus musculus) (UniProt P47809); experiment: Activity of mouse MKK4 kinase at 1 uM
Method in brief: (§2)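 Single-point screen in a 226-kinase panel run by an outside service. Test compound at 1 μM with ATP at 10 μM in every assay. Other assay conditions are not given.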

[12] = target: Ribosomal protein S6 kinase alpha-4 (Homo sapiens) (UniProt O75676); experiment: Activity of human MSK2 kinase at 1 uM; method in brief: as §1
[13] = target: Serine/threonine-protein kinase Nek3 (Homo sapiens) (UniProt P51956); experiment: Activity of human NEK3 kinase at 1 uM; method in brief: as §2
[14] = target: Serine/threonine-protein kinase PAK 4 (Homo sapiens) (UniProt O96013); experiment: Activity of human PAK4 kinase at 1 uM; method in brief: as §2
[15] = target: Serine/threonine-protein kinase PAK 5 (Homo sapiens) (UniProt Q9P286); experiment: Activity of human PAK5 kinase at 1 uM; method in brief: as §2
Bos taurus = species: Bos taurus; experiment: Activity of bovine PKA kinase at 1 uM
[16] = target: Protein kinase C beta type (Homo sapiens) (UniProt P05771); experiment: Activity of human PKC-beta-1 kinase at 1 uM; method in brief: as §2
[17] = target: Protein kinase C iota type (Homo sapiens) (UniProt P41743); experiment: Activity of human PKCiota kinase at 1 uM; method in brief: as §1
[18] = target: Protein kinase C theta type (Homo sapiens) (UniProt Q04759); experiment: Activity of human PKCtheta kinase at 1 uM; method in brief: as §1
[19] = target: cGMP-dependent protein kinase 1 (Homo sapiens) (UniProt Q13976); experiment: Activity of human PKG1-beta kinase at 1 uM; method in brief: as §1
[20] = target: Tyrosine-protein kinase FRK (Homo sapiens) (UniProt P42685); experiment: Activity of human PTK5 kinase at 1 uM; method in brief: as §2
[21] = target: Proto-oncogene tyrosine-protein kinase ROS (Homo sapiens) (UniProt P08922); experiment: Activity of human Ros kinase at 1 uM; method in brief: as §2
[22] = target: Serine/threonine-protein kinase Sgk2 (Homo sapiens) (UniProt Q9HBY8); experiment: Activity of human SGK2 kinase at 1 uM; method in brief: as §2
[23] = target: Serine/threonine-protein kinase DCLK2 (Homo sapiens) (UniProt Q8N568); experiment: Activity of human DCAMKL2 kinase at 1 uM; method in brief: as §1
[24] = target: Tyrosine-protein kinase ZAP-70 (Homo sapiens) (UniProt P43403); experiment: Activity of human ZAP70 kinase at 1 uM; method in brief: as §2
[25] = Inhibition of PKA by radioactive flashplate assay
Mus musculus [26] = experiment: Toxicity in human PC3 cells xenografted into athymic nude NCR nu/nu mouse assessed as decrease in body weight at 30 mg/kg, BID after 21 days; type: organism-based, PC-3; design: dose 30 mg/kg; scale not given: the % may be the effect or the level left; settings: in vivo, 504 h
Method in brief: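 Male athymic nude NCR nu/nu mice were given PC-3 cells (2 × 10^6) s.c. in the right flank. Drug in 10% hydroxypropyl-β-cyclodextrin/5% sodium bicarbonate was given orally twice daily for 21 days. Average loss of initial body weight was recorded on day 21 of treatment.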

[27] = target: ALK tyrosine kinase receptor (Homo sapiens) (UniProt Q9UM73); experiment: Activity of human ALK kinase at 1 uM
[28] = target: Activin receptor type-1B (Homo sapiens) (UniProt P36896); experiment: Activity of human ALK4 kinase at 1 uM
[29] = target: Serine/threonine-protein kinase BRSK2 (Homo sapiens) (UniProt Q8IWQ3); experiment: Activity of human BrSK2 kinase at 1 uM
[30] = target: Calcium/calmodulin-dependent protein kinase type II subunit delta (Homo sapiens) (UniProt Q13557); experiment: Activity of human CaMK2delta kinase at 1 uM; method in brief: as §1
[31] = target: CDK3/Cyclin E (Homo sapiens) (UniProt P24864+Q00526); experiment: Activity of human CDK3/cyclin E kinase at 1 uM; type: protein-complex assay; method in brief: as §1
DLD-1 = experiment: Antiproliferative activity against human DLD1 cells after 96 hrs by BrdU cell proliferation ELISA; type: functional, cell-based; settings: DLD-1, 96 h
Method in brief: (§3)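 BrdU incorporation proliferation assay on cultured human tumor lines; IC50 values derived from growth inhibition.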

MCF7 = experiment: Antiproliferative activity against human MCF7 cells after 96 hrs by BrdU cell proliferation ELISA; type: functional, cell-based; settings: MCF7, 96 h; method in brief: as §3
Mus musculus [32] = experiment: Toxicity in human HCT116 cells xenografted into athymic nude NCR nu/nu mouse assessed as decrease in body weight at 30 mg/kg, QD after 21 days; type: organism-based, HCT-116; design: dose 30 mg/kg; scale not given: the % may be the effect or the level left; settings: in vivo, 504 h
Method in brief: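 Female athymic nude NCR nu/nu mice were given HCT-116 cells (1 × 10^6) s.c. in the right flank. Drug in 10% hydroxypropyl-β-cyclodextrin/5% sodium bicarbonate was given orally (QD or BID) for 21 days. Body weight loss was recorded at the end of treatment, and neutrophil counts were also followed for the BID regimen.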

PC-3 [33] = experiment: Cell cycle arrest in human PC3 cells by accumulation at G1 phase at 1 uM after 24 hrs by flow cytometry relative to control; type: functional
PC-3 [34] = experiment: Cell cycle arrest in human PC3 cells by accumulation at S phase at 4 uM after 24 hrs by flow cytometry relative to control; type: functional
Method in brief: (§4)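 DNA content profiles by flow cytometry of PC-3 prostate tumor cells exposed to drug diluted in DMSO for 24 or 48 h. Phase distribution was compared with DMSO-treated control cells.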

PC-3 [35] = experiment: Cell cycle arrest in human PC3 cells by accumulation at G1 phase at 4 uM after 48 hrs by flow cytometry relative to control; type: functional; method in brief: as §4
PC-3 [36] = experiment: Cell cycle arrest in human PC3 cells by accumulation at S phase at 4 uM after 48 hrs by flow cytometry relative to control; type: functional; method in brief: as §4

Sequence of Serine/threonine-protein kinase Nek3 (Homo sapiens) (P51956 whole entry): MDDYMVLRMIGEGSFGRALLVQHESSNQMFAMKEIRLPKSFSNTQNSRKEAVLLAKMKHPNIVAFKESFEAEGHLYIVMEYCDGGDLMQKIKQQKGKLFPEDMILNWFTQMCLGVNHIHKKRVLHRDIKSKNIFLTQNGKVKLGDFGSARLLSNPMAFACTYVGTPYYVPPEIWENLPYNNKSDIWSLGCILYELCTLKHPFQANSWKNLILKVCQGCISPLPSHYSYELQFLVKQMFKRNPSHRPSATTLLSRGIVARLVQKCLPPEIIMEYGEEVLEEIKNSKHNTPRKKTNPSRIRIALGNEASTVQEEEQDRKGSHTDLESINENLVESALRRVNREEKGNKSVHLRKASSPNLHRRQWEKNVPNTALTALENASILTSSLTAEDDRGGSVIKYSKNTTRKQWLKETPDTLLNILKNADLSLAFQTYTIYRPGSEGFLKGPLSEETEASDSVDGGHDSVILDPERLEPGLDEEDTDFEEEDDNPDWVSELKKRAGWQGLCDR
Sequence of Ephrin type-A receptor 7 (Homo sapiens) (Q15375 28-998 limits assumed): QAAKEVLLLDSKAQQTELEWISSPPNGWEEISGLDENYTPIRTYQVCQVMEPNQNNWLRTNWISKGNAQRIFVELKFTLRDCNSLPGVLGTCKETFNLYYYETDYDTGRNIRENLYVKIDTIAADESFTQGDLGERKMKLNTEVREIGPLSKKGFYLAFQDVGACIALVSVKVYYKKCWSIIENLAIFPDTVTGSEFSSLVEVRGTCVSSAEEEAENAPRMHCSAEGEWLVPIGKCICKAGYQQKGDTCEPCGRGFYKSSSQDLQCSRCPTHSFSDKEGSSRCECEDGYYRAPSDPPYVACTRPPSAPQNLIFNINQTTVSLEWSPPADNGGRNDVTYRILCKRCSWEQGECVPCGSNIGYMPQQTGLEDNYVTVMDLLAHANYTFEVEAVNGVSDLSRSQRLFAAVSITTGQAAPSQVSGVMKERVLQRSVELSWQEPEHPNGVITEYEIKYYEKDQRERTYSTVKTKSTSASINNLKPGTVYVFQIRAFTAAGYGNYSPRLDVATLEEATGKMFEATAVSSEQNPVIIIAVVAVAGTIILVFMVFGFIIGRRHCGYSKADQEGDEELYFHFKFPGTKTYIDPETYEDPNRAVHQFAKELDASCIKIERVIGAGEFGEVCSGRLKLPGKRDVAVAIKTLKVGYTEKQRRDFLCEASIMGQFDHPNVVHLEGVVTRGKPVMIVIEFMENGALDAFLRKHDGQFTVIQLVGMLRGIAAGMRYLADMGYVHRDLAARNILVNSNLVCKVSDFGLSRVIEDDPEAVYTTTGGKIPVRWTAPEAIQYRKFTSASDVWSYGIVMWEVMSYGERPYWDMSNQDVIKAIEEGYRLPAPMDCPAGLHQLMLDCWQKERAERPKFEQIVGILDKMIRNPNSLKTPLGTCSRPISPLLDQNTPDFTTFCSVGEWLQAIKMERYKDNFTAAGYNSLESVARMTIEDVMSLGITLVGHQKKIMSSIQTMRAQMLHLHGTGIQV
Sequence of Tyrosine-protein kinase FRK (Homo sapiens) (P42685 whole entry): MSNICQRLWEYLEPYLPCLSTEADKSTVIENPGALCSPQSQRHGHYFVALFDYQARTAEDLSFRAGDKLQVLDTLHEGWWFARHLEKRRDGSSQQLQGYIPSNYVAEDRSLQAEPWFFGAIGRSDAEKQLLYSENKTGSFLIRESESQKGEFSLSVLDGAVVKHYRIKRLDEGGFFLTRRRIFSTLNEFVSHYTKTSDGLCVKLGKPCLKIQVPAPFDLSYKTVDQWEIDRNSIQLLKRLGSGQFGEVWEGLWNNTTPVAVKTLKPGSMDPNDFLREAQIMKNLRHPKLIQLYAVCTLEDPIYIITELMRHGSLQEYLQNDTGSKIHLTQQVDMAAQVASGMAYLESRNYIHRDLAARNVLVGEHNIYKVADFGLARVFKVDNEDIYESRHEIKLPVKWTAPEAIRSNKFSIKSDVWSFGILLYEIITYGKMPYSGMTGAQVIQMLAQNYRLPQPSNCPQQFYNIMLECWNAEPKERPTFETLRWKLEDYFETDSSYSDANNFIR
Sequence of Interleukin-1 receptor-associated kinase 1 (Homo sapiens) (P51617 whole entry, looked up): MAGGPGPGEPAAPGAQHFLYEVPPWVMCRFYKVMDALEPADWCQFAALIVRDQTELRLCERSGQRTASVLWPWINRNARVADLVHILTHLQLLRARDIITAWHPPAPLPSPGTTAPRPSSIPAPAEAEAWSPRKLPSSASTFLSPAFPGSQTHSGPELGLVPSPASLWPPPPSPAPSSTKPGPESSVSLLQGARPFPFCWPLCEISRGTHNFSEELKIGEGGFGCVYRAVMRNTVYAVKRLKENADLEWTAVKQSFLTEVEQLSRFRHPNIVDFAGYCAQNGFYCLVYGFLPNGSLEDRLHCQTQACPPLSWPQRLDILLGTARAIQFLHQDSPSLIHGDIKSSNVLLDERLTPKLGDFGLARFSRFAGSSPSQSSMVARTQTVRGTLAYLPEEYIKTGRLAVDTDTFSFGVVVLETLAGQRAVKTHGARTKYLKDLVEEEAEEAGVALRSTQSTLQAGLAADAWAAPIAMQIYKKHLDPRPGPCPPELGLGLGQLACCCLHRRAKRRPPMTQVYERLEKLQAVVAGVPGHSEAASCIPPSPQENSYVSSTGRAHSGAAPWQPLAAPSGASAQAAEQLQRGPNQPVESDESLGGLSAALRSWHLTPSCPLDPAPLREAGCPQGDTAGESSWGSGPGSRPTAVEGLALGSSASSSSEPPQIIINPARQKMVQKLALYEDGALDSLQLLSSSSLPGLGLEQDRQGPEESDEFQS
Sequence of Inhibitor of nuclear factor kappa-B kinase subunit alpha (Homo sapiens) (O15111 whole entry): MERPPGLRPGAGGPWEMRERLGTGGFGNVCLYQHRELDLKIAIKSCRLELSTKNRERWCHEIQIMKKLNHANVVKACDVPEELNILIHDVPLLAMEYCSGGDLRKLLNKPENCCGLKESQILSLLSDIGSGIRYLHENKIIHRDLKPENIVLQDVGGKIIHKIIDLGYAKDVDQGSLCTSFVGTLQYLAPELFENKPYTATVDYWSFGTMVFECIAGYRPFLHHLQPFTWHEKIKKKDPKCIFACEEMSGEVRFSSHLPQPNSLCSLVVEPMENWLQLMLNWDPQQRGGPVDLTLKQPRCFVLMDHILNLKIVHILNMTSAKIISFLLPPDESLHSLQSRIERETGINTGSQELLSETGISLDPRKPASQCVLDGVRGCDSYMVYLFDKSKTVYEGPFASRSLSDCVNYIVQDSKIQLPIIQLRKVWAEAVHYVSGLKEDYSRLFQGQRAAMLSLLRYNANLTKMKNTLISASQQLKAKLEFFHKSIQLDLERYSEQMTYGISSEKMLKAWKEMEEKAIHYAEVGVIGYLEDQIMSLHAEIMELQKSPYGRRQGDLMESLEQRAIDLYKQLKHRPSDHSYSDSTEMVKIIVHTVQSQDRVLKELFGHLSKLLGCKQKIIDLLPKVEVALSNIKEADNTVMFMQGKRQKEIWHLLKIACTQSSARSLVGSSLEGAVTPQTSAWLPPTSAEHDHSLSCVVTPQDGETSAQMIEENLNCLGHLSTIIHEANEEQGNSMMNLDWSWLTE
Sequence of Focal adhesion kinase 1 (Homo sapiens) (Q05397 2-1052 limits assumed): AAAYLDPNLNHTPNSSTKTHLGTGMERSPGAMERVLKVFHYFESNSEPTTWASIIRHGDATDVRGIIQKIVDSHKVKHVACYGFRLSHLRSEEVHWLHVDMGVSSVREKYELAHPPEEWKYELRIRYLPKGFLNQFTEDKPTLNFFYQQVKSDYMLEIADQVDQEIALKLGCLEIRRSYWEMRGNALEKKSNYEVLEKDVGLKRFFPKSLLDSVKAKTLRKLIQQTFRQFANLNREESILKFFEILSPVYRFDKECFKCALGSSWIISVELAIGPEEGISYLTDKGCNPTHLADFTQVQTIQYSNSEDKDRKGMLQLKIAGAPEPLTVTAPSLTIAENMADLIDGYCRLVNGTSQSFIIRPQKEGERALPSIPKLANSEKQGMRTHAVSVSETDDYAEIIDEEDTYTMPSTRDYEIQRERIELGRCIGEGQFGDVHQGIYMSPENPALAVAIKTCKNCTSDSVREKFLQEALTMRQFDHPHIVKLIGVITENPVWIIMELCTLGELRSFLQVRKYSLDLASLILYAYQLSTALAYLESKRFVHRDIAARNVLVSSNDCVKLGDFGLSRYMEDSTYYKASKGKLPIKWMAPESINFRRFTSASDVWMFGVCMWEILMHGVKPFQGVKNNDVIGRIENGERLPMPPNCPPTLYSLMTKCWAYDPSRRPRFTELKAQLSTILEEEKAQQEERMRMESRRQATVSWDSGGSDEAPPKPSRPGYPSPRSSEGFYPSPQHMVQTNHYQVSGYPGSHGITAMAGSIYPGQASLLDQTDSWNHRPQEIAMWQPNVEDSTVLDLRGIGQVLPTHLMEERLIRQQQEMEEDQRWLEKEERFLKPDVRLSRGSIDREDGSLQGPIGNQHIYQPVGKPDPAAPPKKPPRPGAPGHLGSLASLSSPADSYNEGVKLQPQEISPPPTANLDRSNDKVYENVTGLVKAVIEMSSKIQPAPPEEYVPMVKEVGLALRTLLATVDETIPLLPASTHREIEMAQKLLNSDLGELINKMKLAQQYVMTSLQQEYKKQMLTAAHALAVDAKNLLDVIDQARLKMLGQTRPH
Sequence of Activin receptor type-1B (Homo sapiens) (P36896 whole entry): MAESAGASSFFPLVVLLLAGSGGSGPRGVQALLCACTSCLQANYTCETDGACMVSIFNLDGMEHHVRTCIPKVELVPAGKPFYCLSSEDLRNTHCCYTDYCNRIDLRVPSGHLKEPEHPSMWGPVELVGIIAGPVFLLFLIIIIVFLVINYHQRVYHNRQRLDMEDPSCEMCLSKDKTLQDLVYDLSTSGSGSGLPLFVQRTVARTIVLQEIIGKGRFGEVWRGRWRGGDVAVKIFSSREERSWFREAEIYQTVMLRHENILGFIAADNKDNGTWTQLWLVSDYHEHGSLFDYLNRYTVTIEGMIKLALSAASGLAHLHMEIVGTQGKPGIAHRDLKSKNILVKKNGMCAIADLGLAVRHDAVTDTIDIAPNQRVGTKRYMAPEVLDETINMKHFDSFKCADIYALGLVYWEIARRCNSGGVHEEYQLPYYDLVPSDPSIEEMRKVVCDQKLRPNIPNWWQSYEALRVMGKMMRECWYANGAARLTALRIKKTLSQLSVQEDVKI

`O=C(O)c1ccc(Nc2ncc3c(n2)-c2ccc(Cl)cc2C(c2c(F)cccc2F)=NC3)cc1` [MLN-8054] gave an Activity [1] of 67%, an Activity [2] of 35% and an Activity [3] of 110%. It also gave an Activity [4] of 43%, an Activity [5] of 65% and an Activity [6] of 111%. The Activity [7] was 114%, the Activity [8] was 110% and the Activity [9] was 100%. For the same molecule, the Activity [10] was 95%, the Activity [11] was 120% and the Activity [12] was 106%. The Activity [13] was 95%, the Activity [14] was 96% and the Activity [15] was 100%. The Activity (Bos taurus) was 86%, the Activity [16] was 98% and the Activity [17] was 109%. The Activity [18] was 112%, the Activity [19] was 109% and the Activity [20] was 90%. For the same molecule, the Activity [21] was 88%, the Activity [22] was 100% and the Activity [23] was 103%. For the same molecule, the Activity [24] was 96%, the IC50 [25] was 19000 nM and the Activity (Mus musculus [26]) was 5.4%. For the same molecule, the Activity [27] was 95%, the Activity [28] was 115% and the Activity [29] was 99%. For the same molecule, the Activity [30] was 123%, the Activity [31] was 105% and the IC50 (DLD-1) was 1430 nM. For the same molecule, the IC50 (MCF7) was 670 nM, the Activity (Mus musculus [32]) was less than 2% and the Activity (PC-3 [33]) was 36.1%. The Activity (PC-3 [34]) was 13.2%, the Activity (PC-3 [35]) was 12.9% and the Activity (PC-3 [36]) was 4.9%.
